Laboratory results published in ChEMBL document CHEMBL6177937, “Design, synthesis, and biological evaluation of novel thiazole derivatives as PI3K/mTOR dual inhibitors” (RSC Med Chem, 2024).

How the values were obtained:
[1] = tested on: Panel NCI-60 (60 carcinoma cell lines); assay: Antiproliferative activity against human NCI-60 cells assessed as growth inhibition at 10 uM measured after 48 hrs by SRB assay relative to control; format: functional; settings: read-out: GI
In short: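 NCI screen: cells seeded at […] per well and preincubated 24 h (37°C, 5% CO2). Compound stocks in DMSO, tested at a single 10 μM. Exposure 48 h. Adherent cells fixed with cold TCA (10% final), suspension cells with 16% TCA. SRB stain read at 515 nm. Percent growth inhibition reported against time-zero and untreated controls.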

[2] = tested on: CCRF-CEM; assay: Growth inhibition of human CCRF-CEM cells measured after 48 hrs by SRB assay; format: functional
In short: (§1)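 NCI 60-line format with five concentrations (10-fold or ½-log serial dilutions) from DMSO stocks in medium with 50 μg/mL gentamicin. Cells preincubated 24 h, then exposed 48 h at 37°C, 5% CO2. Time-zero plates TCA-fixed. SRB absorbance read at 515 nm. GI50 taken from [(Ti−Tz)/(C−Tz)]×100 = 50. Out-of-range values are expressed as > or < the highest or lowest concentration tested.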

[3] = tested on: HL-60; assay: Growth inhibition of human HL-60 cells measured after 48 hrs by SRB assay; format: functional; settings: for CC50: read-out: LC50 (the source's name); in short: as §1
[4] = tested on: RPMI-8226; assay: Growth inhibition of human RPMI-8226 cells measured after 48 hrs by SRB assay; format: functional
In short: (§2)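 NCI 60-line SRB screen: cells seeded […], grown 24 h at 37°C, 5% CO2, then exposed 48 h to five concentrations (10-fold or ½-log dilutions from DMSO stock). Adherent cells fixed with cold TCA (final 10%), suspension cells with 80% TCA (final 16%); SRB stained, read at 515 nm. GI50 from time-zero, control and treated absorbances.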

[5] = tested on: HOP-62; assay: Growth inhibition of human HOP-62 cells measured after 48 hrs by SRB assay; format: functional; in short: as §1
[6] = tested on: HOP-92; assay: Growth inhibition of human HOP-92 cells measured after 48 hrs by SRB assay; format: functional; in short: as §1
[7] = tested on: NCI-H226; assay: Growth inhibition of human NCI-H226 cells measured after 48 hrs by SRB assay; format: functional; in short: as §1
[8] = tested on: NCI-H23; assay: Growth inhibition of human NCI-H23 cells measured after 48 hrs by SRB assay; format: functional; in short: as §1
[9] = tested on: HCC 2998; assay: Growth inhibition of human HCC 2998 cells measured after 48 hrs by SRB assay; format: functional; in short: as §1
[10] = tested on: KM12; assay: Growth inhibition of human KM12 cells measured after 48 hrs by SRB assay; format: functional; in short: as §1
[11] = tested on: SW-620; assay: Growth inhibition of human SW620 cells measured after 48 hrs by SRB assay; format: functional; in short: as §2
[12] = tested on: SF-295; assay: Growth inhibition of human SF-295 cells measured after 48 hrs by SRB assay; format: functional; settings: for CC50: read-out: LC50 (the source's name); in short: as §2
[13] = tested on: SF-539; assay: Growth inhibition of human SF-539 cells measured after 48 hrs by SRB assay; format: functional; in short: as §2
[14] = tested on: SNB-75; assay: Growth inhibition of human SNB-75 cells measured after 48 hrs by SRB assay; format: functional; in short: as §2
[15] = tested on: SK-MEL-28; assay: Growth inhibition of human SK-MEL-28 cells measured after 48 hrs by SRB assay; format: functional; in short: as §2
[16] = tested on: SK-MEL-5; assay: Growth inhibition of human SK-MEL-5 cells measured after 48 hrs by SRB assay; format: functional; in short: as §2
[17] = tested on: UACC-62; assay: Growth inhibition of human UACC-62 cells measured after 48 hrs by SRB assay; format: functional; in short: as §2
[18] = tested on: IGROV-1; assay: Growth inhibition of human IGROV-1 cells measured after 48 hrs by SRB assay; format: functional; in short: as §1
[19] = tested on: OVCAR-3; assay: Growth inhibition of human OVCAR-3 cells measured after 48 hrs by SRB assay; format: functional; in short: as §1
[20] = tested on: ACHN; assay: Growth inhibition of human ACHN cells measured after 48 hrs by SRB assay; format: functional; in short: as §1
[21] = tested on: RXF 393; assay: Growth inhibition of human RXF 393 cells measured after 48 hrs by SRB assay; format: functional; in short: as §2
[22] = tested on: TK-10; assay: Growth inhibition of human TK-10 cells measured after 48 hrs by SRB assay; format: functional; in short: as §2
[23] = tested on: UO-31; assay: Growth inhibition of human UO-31 cells measured after 48 hrs by SRB assay; format: functional; settings: for CC50: read-out: LC50 (the source's name); in short: as §2
[24] = tested on: DU-145; assay: Growth inhibition of human DU-145 cells measured after 48 hrs by SRB assay; format: functional; in short: as §1
[25] = tested on: Hs-578T; assay: Growth inhibition of human Hs-578T cells measured after 48 hrs by SRB assay; format: functional; settings: for CC50: read-out: LC50 (the source's name); in short: as §1
[26] = tested on: MDA-MB-468; assay: Growth inhibition of human MDA-MB-468 cells measured after 48 hrs by SRB assay; format: functional; in short: as §1
[27] = Selectivity index, ratio of IC50 for human PCS-800-017 cells to IC50 for human HL-60 cells; format: toxicity; settings: PCS-800-017 cells and HL-60 cells, read-out: Ratio IC50
[28] = biological target: Serine/threonine-protein kinase mTOR (Homo sapiens, UniProt P42345); assay: Inhibition of recombinant human N-terminal FLAG-tagged mTOR (1362 to end residues) expressed in baculovirus infected Sf21 insect cells using ULight-4E-BP1 as substrate measured after 30 mins by LANCE ultra assay
[29] = tested on: HL-60; assay: Cell cycle arrest in human HL-60 cells assessed as decrease in accumulation of cells at G2/M-phase at 2.32 uM measured after 24 hrs by propidium iodide staining based flow cytometry relative to control; format: functional; set-up: scale not given: the % may be the effect or the level left
[30] = tested on: HL-60; assay: Induction of apoptosis in human HL-60 cells assessed as increase in total apoptotic cells measured after 24 hrs by Annexin-V/propidium iodide staining based flow cytometry relative to control; format: functional
[31] = tested on: HL-60; assay: Induction of apoptosis in human HL-60 cells assessed as early apoptotic cells measured after 24 hrs by Annexin-V/propidium iodide staining based flow cytometry (reference value: 0.61%); format: functional
[32] = tested on: HL-60; assay: Induction of apoptosis in human HL-60 cells assessed as necrotic cells measured after 24 hrs by Annexin-V/propidium iodide staining based flow cytometry (reference value: 0.61%); format: functional
[33] = tested on: HL-60; assay: Induction of apoptosis in human HL-60 cells assessed as increase in caspase-3 level measured after 24 hrs by ELISA relative to control

CCOc1cc(/C=N/Nc2nc(-c3cccc([N+](=O)[O-])c3)cs2)ccc1O
inhibition of growth at 10 µM [1]: 112%
GI50 [2]: 2030 nM
TGI [2]: 29.6 µM
GI50 [3]: 2320 nM
TGI [3]: 7.84 µM
CC50 [3]: > 100 µM
GI50 [4]: 3030 nM
TGI [4]: > 100 µM
GI50 [5]: 2.51 µM
TGI [5]: 6.92 µM
GI50 [6]: 3200 nM
TGI [6]: 30.9 µM
GI50 [7]: 2.36 µM
TGI [7]: 6.22 µM
GI50 [8]: 1.99 µM
TGI [8]: 5.14 µM
GI50 [9]: 3430 nM
TGI [9]: 19.8 µM
GI50 [10]: 1940 nM
TGI [10]: 3.63 µM
GI50 [11]: 3.53 µM
TGI [11]: 11.6 µM
GI50 [12]: 2 µM
TGI [12]: 4.28 µM
CC50 [12]: 9.16 µM
GI50 [13]: 1.78 µM
TGI [13]: 4.15 µM
GI50 [14]: 2.72 µM
TGI [14]: 13.1 µM
GI50 [15]: 2.27 µM
TGI [15]: 5.97 µM
GI50 [16]: 2.73 µM
TGI [16]: 9.14 µM
GI50 [17]: 2.39 µM
TGI [17]: 6.56 µM
GI50 [18]: 2.46 µM
TGI [18]: 7.23 µM
GI50 [19]: 2310 nM
TGI [19]: 4.43 µM
GI50 [20]: 3.22 µM
TGI [20]: 11.6 µM
GI50 [21]: 1.89 µM
TGI [21]: 4.82 µM
GI50 [22]: 4.42 µM
TGI [22]: 16.1 µM
GI50 [23]: 2.29 µM
TGI [23]: 8.85 µM
CC50 [23]: > 100 µM
GI50 [24]: 3430 nM
TGI [24]: 11.6 µM
GI50 [25]: 3380 nM
TGI [25]: 39.2 µM
CC50 [25]: > 100 µM
GI50 [26]: 2170 nM
TGI [26]: 4.61 µM
selectivity ratio [27]: 12.3
IC50 [28]: 221 nM
Activity [29]: 63.5%
fold change (FC) [30]: 23.07
Activity [31]: 31.19%
Activity [32]: 4.93%
fold change (FC) [33]: 4.61

O=[N+]([O-])c1cc(/C=N/Nc2nc(-c3ccc(Cl)cc3)cs2)ccc1Cl
inhibition of growth at 10 µM [1]: 66%
GI50 [2]: 3620 nM
TGI [2]: 52.9 µM
GI50 [3]: 2290 nM
TGI [3]: 7.43 µM
CC50 [3]: > 100 µM
GI50 [4]: 2310 nM
TGI [4]: 6.29 µM
GI50 [5]: 8.87 µM
TGI [5]: 22.4 µM
GI50 [6]: 2590 nM
TGI [6]: 10.8 µM
GI50 [7]: 4.21 µM
TGI [7]: 32.6 µM
GI50 [8]: 12.5 µM
TGI [8]: 40.9 µM
GI50 [9]: 1870 nM
TGI [9]: 3.55 µM
GI50 [10]: 1880 nM
TGI [10]: 3.58 µM
GI50 [11]: 18.3 µM
TGI [11]: 43.1 µM
GI50 [12]: 14.9 µM
TGI [12]: 28.3 µM
CC50 [12]: 53.8 µM
GI50 [13]: 16.3 µM
TGI [13]: 31.1 µM
GI50 [14]: 14.8 µM
TGI [14]: 40.1 µM
GI50 [15]: 17.2 µM
TGI [15]: 46.4 µM
GI50 [16]: 10.3 µM
TGI [16]: 24.5 µM
GI50 [17]: 11.1 µM
TGI [17]: 26 µM
GI50 [18]: 13.6 µM
TGI [18]: 37.4 µM
GI50 [19]: 1730 nM
TGI [19]: 3.13 µM
GI50 [20]: 15.1 µM
TGI [20]: 28.4 µM
GI50 [21]: 11.9 µM
TGI [21]: 30.6 µM
GI50 [22]: 28.1 µM
TGI [22]: 84 µM
GI50 [23]: 8.46 µM
TGI [23]: 20.7 µM
CC50 [23]: 45.5 µM
GI50 [24]: 1630 nM
TGI [24]: 3.07 µM
GI50 [25]: 2360 nM
TGI [25]: 6.14 µM
CC50 [25]: > 100 µM
GI50 [26]: 1540 nM
TGI [26]: 3.01 µM
selectivity ratio [27]: 9.9
IC50 [28]: 896 nM
fold change (FC) [30]: 19.9
Activity [31]: 23.62%
Activity [32]: 3.64%
fold change (FC) [33]: 3.48
